Most compounds without a hit are left out; they make up all but 3.5% or so of the library.
ERAP1 HTS inh: ERAP1 (human) enzyme inhibition; Q9NZ08; recombinant ERAP1, Leu-AMC fluorescence, 60 min; inhibition, % at 10.7 µM; hit rate 0.15% among 340,000; AID 652197;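 active = mean replicate inhibition of at least 30%, or all replicates individually reaching that 30% level; inactive = mean below 30% and not every replicate reaching it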
PGC1a acetyl inh: modulators of PGC1a acetylation | inhibition, % at 15.6 µM | U2OS PGC1a acetylation, AlphaScreen anti-acetyl-lysine; with virally co-expressed GCN5 acetyltransferase | hit rate 0.17% among 350,000;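 active = every replicate shows inhibition of at least 40%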
Ecoli rRNA inh: selective bacterial rRNA inhibition in E. coli | E. coli WT GFP vs humanized-ribosome RFP mutants, fluorescence, 24 h; stronger effect = lower value; DMSO median 0, no signal -100 | GFP signal change (wild-type ribosome), % (test concentration not listed) | hit rate 1.6% among 350,000;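 active = significant combined selectivity score with lowered wild-type GFP, culture density cut under 30%, mutant RFP and density less affected; inactive = any of these conditions unmet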
FGF22 binding-1: FGF22 (human) thermal shift binding; recombinant FGF22 thermal shift, SYPRO orange fluorescence; percent of sucrose octasulfate shift, DMSO zero; hit rate 1.5% among 340,000; Q9HCT0; activity (Tm shift, normalised), % at 9.99 µM;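 active = mean Tm shift, scaled 0 neutral to 100 positive control, at about 1.3% or above, every replicate too, limit read from the data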
Target sequence (Q9HCT0 whole entry, looked up): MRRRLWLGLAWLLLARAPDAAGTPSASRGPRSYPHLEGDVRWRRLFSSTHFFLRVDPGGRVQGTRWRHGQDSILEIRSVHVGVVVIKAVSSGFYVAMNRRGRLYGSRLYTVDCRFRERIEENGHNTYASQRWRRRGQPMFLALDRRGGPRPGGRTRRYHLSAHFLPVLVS
Cneo AK release: causes C. neoformans cell lysis | adenylate kinase release luminescence, 4 h; normalised: neutral wells 0, clomiphene wells 100 | lysis activity, % at 15 µM | hit rate 0.2% among 360,000 | AID 651654;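 active = mean lysis activity across replicates of at least 80%, whatever share of replicates individually reach that level; inactive = mean lysis activity below 80%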
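Assay system: C. neoformans cells. Amount: yeast cell density of 5 × 10^6 cells/mL. Technique: AK luminescence. Buffer or medium: YPD. Times: static 4 h at 37 °C with compound, 1 h detection. Dosing: single-point compound dose. Read-out: lysis from increased AK signal.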
HIV Env fusion: inhibitors of HIV Env-mediated cell fusion; hit rate 1.1% among 360,000; HeLa-JRFL Env/CEM21 cell fusion, luciferase; AID 651610; inhibition, % at 12.3 µM;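 active = mean replicate inhibition score of at least 50 and every replicate individually at or above 50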
FGF22 binding-2: FGF22 (human) binding in thermal shift; thermal shift activity, °C (ΔTm) at 38 µM; recombinant FGF22 thermal shift, SYPRO orange fluorescence; hit rate 2% among 1,000; shares compounds with FGF22 binding-1;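 active = fitted rise in melting shift crosses a set limit at or below the top valid dose tested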
SYPRO no-protein: shows thermal shift signal without protein, FGF22 counter-screen; shares compounds with FGF22 binding-1; compound-only SYPRO orange thermal shift counter-screen, no protein; AC50, µM (highest dose often 38 µM); hit rate 2% among 1,000; AID 743019;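 active = rising signal whose fitted curve reaches the 0.54 level within the top valid dose, showing a melting point, actives reach about 13 µM in these data; inactive = the rest, including activity in the opposite direction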; also: value is where the raw curve crosses a fixed level and not half-maximal
Hits are given with their value.

C[C@H]1CN([C@@H](C)CO)S(=O)(=O)c2ccc(C#Cc3ccc(F)cc3)cc2O[C@H]1CN(C)C was read as ERAP1 HTS inh inactive, PGC1a acetyl inh inactive, Ecoli rRNA inh inactive, FGF22 binding-1 inactive, Cneo AK release inactive and HIV Env fusion inactive.
For COc1nc(-c2ccc(Cl)cc2)nnc1C the results were ERAP1 HTS inh inactive, Ecoli rRNA inh inactive, FGF22 binding-1 1.4, HIV Env fusion inactive, FGF22 binding-2 inactive and SYPRO no-protein inactive.
Screening COc1ccccc1OCCNC(=O)c1ccccc1C returned PGC1a acetyl inh inactive, Cneo AK release inactive and HIV Env fusion inactive.
`CC(=O)c1cc(C(=O)Nc2ccc3ccccc3c2)c(C)o1` gave ERAP1 HTS inh inactive, Ecoli rRNA inh inactive, FGF22 binding-1 inactive and HIV Env fusion inactive.
`c1ccc(NCc2ccccn2)cc1` gave ERAP1 HTS inh inactive, Ecoli rRNA inh inactive, FGF22 binding-1 1.4, HIV Env fusion inactive, FGF22 binding-2 inactive and SYPRO no-protein inactive.
O=C1N=C(N2CCCCC2)S/C1=C\c1ccncc1 was read as ERAP1 HTS inh inactive, Ecoli rRNA inh inactive, FGF22 binding-1 inactive and HIV Env fusion inactive.
Screening CCS(=O)(=O)N1CC(=O)N2[C@H](CO)[C@@H](c3ccc(-c4ccccc4F)cc3)[C@@H]2C1 returned ERAP1 HTS inh inactive, PGC1a acetyl inh inactive, Ecoli rRNA inh inactive, FGF22 binding-1 1.3, FGF22 binding-2 inactive and SYPRO no-protein inactive.
`CCOC(=O)c1ccc(S(=O)(=O)Nc2cc(C(=O)O)ccc2Cl)cc1` gave ERAP1 HTS inh inactive, PGC1a acetyl inh inactive, Ecoli rRNA inh inactive, FGF22 binding-1 2.2, HIV Env fusion inactive, FGF22 binding-2 inactive and SYPRO no-protein inactive.
Cc1ccc(NC(=O)CCC(=O)N/N=C/c2coc3ccc(F)cc3c2=O)cc1 was read as PGC1a acetyl inh inactive, Ecoli rRNA inh inactive, FGF22 binding-1 inactive, Cneo AK release inactive and HIV Env fusion inactive.
Screening CN1C(=O)c2cc(NC(=O)Cc3ccccc3)ccc2OC[C@@H]2O[C@H](CC(=O)O)CC[C@H]21 returned ERAP1 HTS inh inactive, PGC1a acetyl inh inactive, Ecoli rRNA inh inactive, FGF22 binding-1 1.4, Cneo AK release inactive, HIV Env fusion inactive, FGF22 binding-2 inactive and SYPRO no-protein inactive.
For COCC(=O)N(C)C[C@@H]1Oc2cc(C#Cc3ccccc3)ccc2S(=O)(=O)N([C@H](C)CO)C[C@@H]1C the results were ERAP1 HTS inh inactive, PGC1a acetyl inh inactive, Ecoli rRNA inh inactive, FGF22 binding-1 inactive, Cneo AK release inactive and HIV Env fusion inactive.
Screening CCOC(=O)N1CCN(C(=O)CCCCCn2c(=S)[nH]c3ccsc3c2=O)CC1 returned ERAP1 HTS inh inactive, PGC1a acetyl inh inactive, Ecoli rRNA inh inactive, FGF22 binding-1 1.4, HIV Env fusion inactive, FGF22 binding-2 inactive and SYPRO no-protein inactive.
`CCOCCCN1CC(=O)N2[C@@H](Cc3c([nH]c4ccccc34)C2(C)C)C1=O` gave ERAP1 HTS inh inactive, PGC1a acetyl inh inactive, Ecoli rRNA inh inactive, FGF22 binding-1 inactive, Cneo AK release inactive and HIV Env fusion inactive.
`Cc1nn(C)c(C)c1CN(C)S(=O)(=O)c1ccc(F)cc1` gave PGC1a acetyl inh inactive and Cneo AK release inactive.
Screening CN1C(=O)c2cc(NC(=O)c3cccc(F)c3)ccc2OC[C@@H]2O[C@H](CC(=O)NCc3ccccc3)CC[C@@H]21 returned PGC1a acetyl inh inactive, Ecoli rRNA inh inactive, FGF22 binding-1 2.2, Cneo AK release inactive, HIV Env fusion inactive, FGF22 binding-2 inactive and SYPRO no-protein inactive.
N#CC(C#N)=C1NC(N)=C(C#N)C(c2ccccc2)=C1C#N was read as ERAP1 HTS inh inactive, Ecoli rRNA inh inactive, FGF22 binding-1 2.1, HIV Env fusion inactive, FGF22 binding-2 inactive and SYPRO no-protein inactive.
`O=C(NN=Cc1ccc(O)cc1O)c1ccccc1NS(=O)(=O)c1cccs1` gave ERAP1 HTS inh inactive, PGC1a acetyl inh inactive, Ecoli rRNA inh inactive, FGF22 binding-1 1.9, Cneo AK release inactive, HIV Env fusion inactive, FGF22 binding-2 inactive and SYPRO no-protein inactive.

Compound activity deposited in PubChem BioAssay by Broad Institute.
